According to ChEMBL document CHEMBL4689842, “EUbOPEN Chemogenomics Library wave 1” (2021):

Test system: U2OS
Assay: Multiplex assay against U2OS
Format: toxicity, cell-based
Conditions: human
How it was run: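 Imaging took place on a CQ1 microscope at 37°C and 5% CO2 once compound had been added to live cells stained at seeding with Hoechst33342, BioTracker Green Microtubule Cytoskeleton Dye, MitoTracker Red and Annexin V Alexa Fluor 680. CellPathfinder machine-learning gating classed cells as Hoechst high-intensity objects or normal cells, classed normal cells as having healthy, pyknosed or fragmented nuclei, and classed pyknosed cells as mitotic or apoptotic. Tubulin, mitochondrial-mass and membrane-permeability phenotypes are per cents of the healthy-nucleus cells.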

[1] = 12 h, 1 µM, compound concentration 1 uM, replicate 1
[2] = 12 h, 1 µM, compound concentration 1 uM, replicate 2
[3] = 12 h, 10 µM, compound concentration 10 uM, replicate 1
[4] = 12 h, 10 µM, compound concentration 10 uM, replicate 2
[5] = 24 h, 1 µM, compound concentration 1 uM, replicate 1
[6] = 24 h, 1 µM, compound concentration 1 uM, replicate 2
[7] = 24 h, 10 µM, compound concentration 10 uM, replicate 1
[8] = 24 h, 10 µM, compound concentration 10 uM, replicate 2
[9] = 48 h, 1 µM, compound concentration 1 uM, replicate 1
[10] = 48 h, 1 µM, compound concentration 1 uM, replicate 2
[11] = 48 h, 10 µM, compound concentration 10 uM, replicate 1
[12] = 48 h, 10 µM, compound concentration 10 uM, replicate 2

CCCn1c(=O)c2[nH]c(C34CC5CC(CC3C5)C4)nc2n(CCC)c1=O [ROLOFYLLINE]
Population Apoptotic (%) [1]: 50%
Population Fragmented Nuclei (%) [1]: 14%
Population Healthy Nuclei (%) [1]: 77%
Population Hoechst High Intensity Objects (%) [1]: 7%
Population Membrane Permeable-Phenotype (%) [1]: 9%
Population Mitochondria Different-Phenotype (%) [1]: 8%
Population Mitotic Cells (%) [1]: 50%
Population Normal (%) [1]: 92%
Population Pyknosed Nuclei (%) [1]: 8%
Population Tubulin-Different-Phenotype (%) [1]: 18%
Total Cell Count [1]: 123
Population Apoptotic (%) [2]: 71%
Population Fragmented Nuclei (%) [2]: 4%
Population Healthy Nuclei (%) [2]: 88%
Population Hoechst High Intensity Objects (%) [2]: 3%
Population Membrane Permeable-Phenotype (%) [2]: 12%
Population Mitochondria Different-Phenotype (%) [2]: 15%
Population Mitotic Cells (%) [2]: 28%
Population Normal (%) [2]: 96%
Population Pyknosed Nuclei (%) [2]: 7%
Population Tubulin-Different-Phenotype (%) [2]: 20%
Total Cell Count [2]: 81
Population Apoptotic (%) [3]: 58%
Population Fragmented Nuclei (%) [3]: 7%
Population Healthy Nuclei (%) [3]: 76%
Population Hoechst High Intensity Objects (%) [3]: 13%
Population Membrane Permeable-Phenotype (%) [3]: 32%
Population Mitochondria Different-Phenotype (%) [3]: 80%
Population Mitotic Cells (%) [3]: 41%
Population Normal (%) [3]: 86%
Population Pyknosed Nuclei (%) [3]: 17%
Population Tubulin-Different-Phenotype (%) [3]: 97%
Population Apoptotic (%) [4]: 55%
Population Fragmented Nuclei (%) [4]: 13%
Population Healthy Nuclei (%) [4]: 74%
Population Hoechst High Intensity Objects (%) [4]: 3%
Population Membrane Permeable-Phenotype (%) [4]: 46%
Population Mitochondria Different-Phenotype (%) [4]: 73%
Population Mitotic Cells (%) [4]: 44%
Population Normal (%) [4]: 96%
Population Pyknosed Nuclei (%) [4]: 12%
Population Tubulin-Different-Phenotype (%) [4]: 100%
Total Cell Count [4]: 99
Population Apoptotic (%) [5]: 50%
Population Fragmented Nuclei (%) [5]: 9%
Population Healthy Nuclei (%) [5]: 74%
Population Hoechst High Intensity Objects (%) [5]: 2%
Population Membrane Permeable-Phenotype (%) [5]: 5%
Population Mitochondria Different-Phenotype (%) [5]: 5%
Population Mitotic Cells (%) [5]: 50%
Population Normal (%) [5]: 97%
Population Pyknosed Nuclei (%) [5]: 15%
Population Tubulin-Different-Phenotype (%) [5]: 10%
Total Cell Count [5]: 136
Population Apoptotic (%) [6]: 40%
Population Fragmented Nuclei (%) [6]: 7%
Population Healthy Nuclei (%) [6]: 88%
Population Hoechst High Intensity Objects (%) [6]: 5%
Population Membrane Permeable-Phenotype (%) [6]: 6%
Population Mitochondria Different-Phenotype (%) [6]: 11%
Population Mitotic Cells (%) [6]: 60%
Population Normal (%) [6]: 94%
Population Pyknosed Nuclei (%) [6]: 4%
Population Tubulin-Different-Phenotype (%) [6]: 15%
Total Cell Count [6]: 83
Population Apoptotic (%) [7]: 60%
Population Fragmented Nuclei (%) [7]: 13%
Population Healthy Nuclei (%) [7]: 60%
Population Hoechst High Intensity Objects (%) [7]: 10%
Population Membrane Permeable-Phenotype (%) [7]: 38%
Population Mitochondria Different-Phenotype (%) [7]: 84%
Population Mitotic Cells (%) [7]: 39%
Population Normal (%) [7]: 89%
Population Pyknosed Nuclei (%) [7]: 26%
Population Tubulin-Different-Phenotype (%) [7]: 98%
Total Cell Count [7]: 105
Population Apoptotic (%) [8]: 56%
Population Fragmented Nuclei (%) [8]: 9%
Population Healthy Nuclei (%) [8]: 58%
Population Hoechst High Intensity Objects (%) [8]: 5%
Population Membrane Permeable-Phenotype (%) [8]: 41%
Population Mitochondria Different-Phenotype (%) [8]: 81%
Population Mitotic Cells (%) [8]: 43%
Population Normal (%) [8]: 94%
Population Pyknosed Nuclei (%) [8]: 31%
Population Tubulin-Different-Phenotype (%) [8]: 100%
Total Cell Count [8]: 120
Population Apoptotic (%) [9]: 72%
Population Fragmented Nuclei (%) [9]: 9%
Population Healthy Nuclei (%) [9]: 78%
Population Hoechst High Intensity Objects (%) [9]: 4%
Population Membrane Permeable-Phenotype (%) [9]: 2%
Population Mitochondria Different-Phenotype (%) [9]: 10%
Population Mitotic Cells (%) [9]: 27%
Population Normal (%) [9]: 95%
Population Pyknosed Nuclei (%) [9]: 12%
Population Tubulin-Different-Phenotype (%) [9]: 10%
Total Cell Count [9]: 168
Population Apoptotic (%) [10]: 43%
Population Fragmented Nuclei (%) [10]: 5%
Population Healthy Nuclei (%) [10]: 84%
Population Hoechst High Intensity Objects (%) [10]: 2%
Population Membrane Permeable-Phenotype (%) [10]: 8%
Population Mitochondria Different-Phenotype (%) [10]: 21%
Population Mitotic Cells (%) [10]: 56%
Population Normal (%) [10]: 97%
Population Pyknosed Nuclei (%) [10]: 9%
Population Tubulin-Different-Phenotype (%) [10]: 17%
Total Cell Count [10]: 103
Population Apoptotic (%) [11]: 69%
Population Fragmented Nuclei (%) [11]: 18%
Population Healthy Nuclei (%) [11]: 43%
Population Hoechst High Intensity Objects (%) [11]: 12%
Population Membrane Permeable-Phenotype (%) [11]: 35%
Population Mitochondria Different-Phenotype (%) [11]: 60%
Population Mitotic Cells (%) [11]: 30%
Population Normal (%) [11]: 87%
Population Pyknosed Nuclei (%) [11]: 37%
Population Tubulin-Different-Phenotype (%) [11]: 96%
Total Cell Count [11]: 157
Population Apoptotic (%) [12]: 66%
Population Fragmented Nuclei (%) [12]: 19%
Population Healthy Nuclei (%) [12]: 39%
Population Hoechst High Intensity Objects (%) [12]: 4%
Population Membrane Permeable-Phenotype (%) [12]: 81%
Population Mitochondria Different-Phenotype (%) [12]: 68%
Population Mitotic Cells (%) [12]: 33%
Population Normal (%) [12]: 95%
Population Pyknosed Nuclei (%) [12]: 40%
Population Tubulin-Different-Phenotype (%) [12]: 100%
Total Cell Count [12]: 168
